Experimental data pooled from the literature.
Target: Serine/threonine-protein kinase 17B (STK17B, Homo sapiens, UniProt O94768)
Residues used in one study (O94768 1-372): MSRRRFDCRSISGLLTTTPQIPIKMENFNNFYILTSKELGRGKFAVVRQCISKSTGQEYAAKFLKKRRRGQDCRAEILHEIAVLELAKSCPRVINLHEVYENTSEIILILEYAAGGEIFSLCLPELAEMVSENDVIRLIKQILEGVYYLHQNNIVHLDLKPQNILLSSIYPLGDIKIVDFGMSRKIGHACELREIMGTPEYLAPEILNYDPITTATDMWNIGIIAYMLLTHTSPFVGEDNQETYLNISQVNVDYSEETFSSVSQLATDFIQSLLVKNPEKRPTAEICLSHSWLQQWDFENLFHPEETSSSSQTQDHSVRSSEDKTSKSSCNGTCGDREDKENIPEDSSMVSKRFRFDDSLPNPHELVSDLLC

SMILES	effect on	technique	tested at	remaining binding
COc1ccnn2ncc(-c3ccnc(N(C)C)n3)c12	binding	–	1 µM	100%
CN([C@@H]1CCc2c(CC(=O)O)c3cc(S(C)(=O)=O)ccc3n2C1)S(=O)(=O)c1ccc(F)cc1	cell-free assay	competition with immobilised ligand	1 µM	85%
CN(C)c1nccc(-c2cnc3ncccn23)n1	binding	–	1 µM	100%
O=C(NCCCN1CCOCC1)c1ccc(Nc2ncc(Cl)c(-c3ccc(Cl)s3)n2)cc1	binding	competition with immobilised ligand	1 µM	0.45%
C[C@@H]1CN(c2cc(-c3n[nH]c4ccc(OC5(C)CC5)cc34)ncn2)C[C@H](C)O1	cell-free assay	competition with immobilised ligand	0.1 µM	96%
C[C@@H]1CCN(c2nccc(-c3cnn4ncccc34)n2)C1	binding	–	1 µM	100%
Cc1noc([C@H]2C[C@@H](c3ccc(C(F)(F)F)cc3)CN(C(=O)N3CCS(=O)(=O)C3)C2)n1	cell-free assay	competition with immobilised ligand	1 µM	100%
N[C@@H]1CCN(c2nccc(-c3cnn4ncccc34)n2)C1	binding	–	1 µM	100%
Nc1ncc2c(n1)-c1c([nH]c3ccc(C#CC4CC4)cc13)CCCC2	binding	competition with immobilised ligand	1 µM	96%
CNC(=O)[C@@H]1CC[C@@H](n2c(-c3ccc4cnccc4c3)nc3ccc(C(=O)NCc4cccc(C(N)=O)c4)cc32)C1	binding	competition with immobilised ligand	1 µM	99%
c1cncc(-c2cccc(Nc3nccc(NC4CCCCC4)n3)c2)c1	binding	competition with immobilised ligand	10 µM	77%
CN(C)c1ncc(F)c(-c2cnn3ncccc23)n1	binding	–	1 µM	87%
CC(C)CC(=O)N1CCc2nc(-c3ccc(Br)cc3)nc(N(C)Cc3ccccc3)c2C1	cell-free assay	competition with immobilised ligand	0.1 µM	91%
O=C(NCCCN1CCOCC1)c1ccc(Nc2nccc(-c3cc4ccccc4s3)n2)cc1	binding	competition with immobilised ligand	1 µM	0%
CCCCN(CCCC)C(=O)CN1C[C@H](c2cc(OC)c3c(c2)OCO3)[C@@H](C(=O)O)[C@@H]1CC(C)(C)CCC	cell-free assay	competition with immobilised ligand	1 µM	100%
O=C(Nc1c[nH]nc1C(=O)NC1CCNCC1)c1cc(F)cc(F)c1	binding	competition with immobilised ligand	1 µM	100%
COc1ncc2cc3ccccc3nc2c1C#N	cell-free assay	competition with immobilised ligand	5 µM	100%
CS(=O)(=O)c1cc(C2(NC(=O)c3cncc4c3cnn4-c3ccc(F)cc3)CC2)ccn1	cell-free assay	competition with immobilised ligand	1 µM	83%
Cc1cnn2ncc(-c3ccnc(N(C)C)n3)c2c1	binding	–	1 µM	100%
CCCOc1ccc([C@H]2[C@H](C(=O)O)[C@@H](c3ccc4c(c3)OCO4)CN2CC(=O)Nc2c(CC)cccc2CC)cc1	cell-free assay	competition with immobilised ligand	1 µM	91%
c1cnn2ncc(-c3ccnc(N4CCC45COC5)n3)c2c1	binding	–	1 µM	100%
O=C(c1ccc(Nc2ncc(Cl)c(-c3cc4ccccc4s3)n2)cc1)N1CCC(N2CCCC2)CC1	binding	competition with immobilised ligand	1 µM	0%
